S1P4 antagonist – antagonists of human S1P4 receptor; 220,000 tested, 0.26% active; AID 1510; S1P4-expressing cells, antagonist mode, reporter read-out; O95977; inhibition, % at 4.98 µM; in the data active = inhibition above about 29%;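 also: 0% = wells stimulated with agonist and 100% = vehicle wells without agonist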
Target sequence (O95977 whole entry, looked up): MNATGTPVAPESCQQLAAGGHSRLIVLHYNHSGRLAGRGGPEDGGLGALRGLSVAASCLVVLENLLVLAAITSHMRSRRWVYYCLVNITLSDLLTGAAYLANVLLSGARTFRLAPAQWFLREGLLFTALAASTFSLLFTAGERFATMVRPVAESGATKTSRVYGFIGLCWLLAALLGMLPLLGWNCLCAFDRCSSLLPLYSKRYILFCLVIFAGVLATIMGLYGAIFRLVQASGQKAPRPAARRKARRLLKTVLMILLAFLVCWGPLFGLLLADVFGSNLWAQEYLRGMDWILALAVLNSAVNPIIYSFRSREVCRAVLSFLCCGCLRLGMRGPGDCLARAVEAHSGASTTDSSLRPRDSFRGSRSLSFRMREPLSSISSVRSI
NPY2 pot ag – potentiators or agonists of human neuropeptide Y receptor Y2; cells expressing NPY-Y2, potentiator/agonist read-out; activation, % at 3.6 µM; 220,000 tested, 0.45% active; in the data active = activation above about 27%;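 also: cells stimulated with NPY near EC25 plus isoproterenol at EC100; 0% = vehicle plus submaximal agonist and 100% = vehicle plus saturating agonist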
NPY-Y1 antag – blocks the human neuropeptide Y Y1 receptor | HEK293-CNG Y1 cells, membrane potential fluorescence; NPY at EC95, then isoproterenol | inhibition, % at 3.6 µM | P25929 | AID 1040 | 200,000 tested, 1% active;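 active = inhibition above the campaign mean inhibition of all tested compounds plus 3 SD, cut at about 20% in these data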;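 also: 0% = DMSO wells given NPY plus isoproterenol and 100% = isoproterenol alone without NPY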
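Assay system: HEK293 Y1/CNG channel cell line; Doses: single compound dose of 3.6 µM, 0.4% DMSO; Timing: dye 3 h, compound 60 min room temperature, stimulation 45 min; Technique: Membrane-potential fluorescent dye readout; Measure: % inhibition of NPY effect.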
NPY-Y1 PAM-ag – human NPY-Y1 potentiation or agonism, primary screen; NPY-Y1 expressing cells, potentiator/agonist activation; activation, % at 3.6 µM; 220,000 tested, 0.37% active; in the data active = activation above about 33%, passing the limit was not always enough;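 also: cells stimulated with NPY at EC10 then isoproterenol at EC100; 0% = low agonist plus stimulus and 100% = saturating agonist plus stimulus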
S1P4 ag – agonists of human S1P4 receptor; O95977; S1P4-expressing cell line, agonist reporter assay; activation, % at 4.98 µM; 220,000 tested, 0.35% active; in the data active = activation above about 11%;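 also: 0% = DMSO vehicle and 100% = reference agonist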
NPY-Y2 antag – blocks the human neuropeptide Y Y2 receptor; 140,000 tested, 0.99% active; AID 793; NPY-Y2 expressing cells, antagonist mode; P49146; inhibition, % at 2.7 µM;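 also: 0% = vehicle with agonist challenge and 100% = reference antagonist with challenge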
NPY1 antag conf – human NPY-Y1 antagonism, confirmation | AID 1254 | HEK293-CNG NPY-Y1, membrane potential fluorescence, cAMP; NPY challenge against isoproterenol-raised cAMP | shares compounds with NPY-Y1 antag | inhibition, % at 3.6 µM | 1,200 tested, 21% active; in the data active = inhibition above about 20%;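 also: 0% = vehicle with agonist plus stimulus and 100% = stimulus alone without agonist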
NPY2 antag ctr – counter-screen for NPY-Y1 antagonists: human NPY-Y2 antagonism | inhibition, % at 3.6 µM | HEK293 NPY-Y2 CNG membrane potential fluorescence; cells given NPY, then isoproterenol | AID 1255 | 1,200 tested, 28% active | shares compounds with NPY-Y1 antag;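 also: 0% = DMSO with agonist challenge and 100% = reference antagonist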
* hit, by the source's call; . = no result given. A selection: hits, their analogues and other compounds. The true share with any hit is near 2.4%. Rule as the data show it, unless noted: active = inhibition above about 17%; inactive = the rest.

SMILES | S1P4 antagonist | NPY2 pot ag | NPY-Y1 antag | NPY-Y1 PAM-ag | S1P4 ag | NPY-Y2 antag | NPY1 antag conf | NPY2 antag ctr
COc1ccccc1-n1c(=S)[nH]c2c(sc(=S)n2-c2ccccc2C)c1=O | 1 | -2 | 8 | -8 | 0 | . | . | .
O=C(NCC1CCCO1)c1ccc2c(=O)n(Cc3cccc(Br)c3)c(=S)[nH]c2c1 (centres undefined) | -5 | 7 | -3 | 4 | 0 | . | . | .
COc1ccc(-c2ccc(-c3noc(-c4ccco4)n3)c(OC)n2)cc1 | -12 | 6 | 78* | -3 | 0 | 1 | 3 | 5
CC(C)Cn1cc(C(=O)N2CCC(C)CC2)c2c3ccccc3n(C)c2c1=O | 3 | -13 | 23* | -2 | 1 | . | 4 | 8
O=c1c2ccccc2nc(SCCN2CCOCC2)n1CCc1ccccc1 | -11 | -15 | 7 | -16 | 1 | . | . | .
N#C/C(=N\Nc1cccc2ccccc12)c1nnc2n1CCCCC2 | -7 | 0 | 20* | 1 | 2 | -1 | -1 | 3
Clc1ccc(-c2nnc(COc3ncnc4ccccc34)o2)cc1 | 5 | -4 | 7 | -9 | 1 | . | . | .
COc1ccc(-c2nc(CSCC(=O)NCc3ccc4c(c3)OCO4)c(C)o2)cc1 | -24 | -8 | 11 | -5 | 0 | 3 | . | .
Nc1nc(NCCCN2CCOCC2)nc(Nc2cccc(Cl)c2)c1[N+](=O)[O-] | -2 | 18 | . | 6 | -2 | . | . | .
CC1(C)CC(N2CCCC2)=CC(=[N+]2CCCCCC2)C1 | -4 | 3 | 26* | -25 | 0 | . | 23* | 12
CCOC(=O)c1c(C)n(-c2ccc(C)cc2)c2ccc(OCC(O)CNCC3CCCO3)cc12 (centres undefined) | -18 | -36 | 59* | -124 | -1 | . | 62* | 72*
CCN1CCCC1CNC(=O)C1CCN(Cc2nc(-c3cccc(Br)c3)oc2C)CC1 (centres undefined) | 13 | -26 | 21* | -21 | -1 | 11 | 9 | 16
NNC(=O)CNC(c1ccccc1)c1cc(Br)ccc1NC(=O)c1ccc(Br)cc1 (centres undefined) | -25 | 3 | 5 | 6 | 0 | 1 | . | .
CCn1c(=O)c2cc(C(=O)N(C)c3ccc(OC)cc3OC)sc2c2ccccc21 | -3 | -36 | . | -16 | -1 | . | . | .
COc1ccc(CN2C(=O)c3ccccc3C2C(=O)NC2CCC(C)CC2)c(OC)c1 (centres undefined) | 1 | -20 | 23* | -1 | -2 | . | 3 | 5
O=C(NC(=S)Nc1ccc(Oc2ccccc2)cc1)c1ccc(Cl)cc1 | 3 | -6 | 20* | -34 | -3 | 4 | 9 | 10
CC(C)Cn1cc(C(=O)NCc2cccs2)c2c3ccccc3n(C)c2c1=O | -18 | 2 | 21* | -2 | 4 | 16 | 4 | 5
OCCC1CN(Cc2ccc(-n3cccn3)cc2)CCN1Cc1ccccc1 (centres undefined) | 2 | 5 | -3 | -7 | 0 | . | . | .
Cc1nc(CS(=O)(=O)c2ccc(Cl)cc2)sc1C(=O)O | -8 | 0 | . | 26 | 1 | . | . | .
CCN(CC)CCN(Cc1cc2ccc(C)c(C)c2[nH]c1=O)C(=S)NCc1ccco1 | 9 | -31 | 27* | -20 | -1 | . | 15 | 16
COc1ccc(CC2(CO)CCN(C/C=C/c3ccccc3OC)CC2)cc1 | 5 | -15 | 27* | -30 | 0 | . | 17 | 23*
O=C(Cc1cccs1)N(CC1CCCO1)C1(C(=O)NC2CCCC2)CCCCC1 (centres undefined) | -13 | -10 | 36* | -17 | -1 | . | 14 | 8
O=C1CCC(C(=O)OCC(=O)C23CC4CC(CC(C4)C2)C3)N1 (centres undefined) | 9 | -2 | 23* | 22 | 1 | 0 | -2 | 1
CCN(CC)S(=O)(=O)c1ccc(Oc2ccccc2OC)cc1 | -1 | 9 | . | 8 | -2 | . | . | .
CCn1c(CSc2ncccn2)nnc1SCC(=O)N1CCCCC1 | -10 | 9 | -1 | 9 | 1 | . | . | .
SMILES | S1P4 antagonist | NPY2 pot ag | NPY-Y1 antag | NPY-Y1 PAM-ag | S1P4 ag | NPY-Y2 antag | NPY1 antag conf | NPY2 antag ctr
CC(C)(C)c1ccc(CSc2nnc(-c3ccccn3)n2Cc2ccco2)cc1 | -3 | -16 | 21* | -16 | 0 | 16 | 7 | 13
Cc1ccc(C(=O)N2c3ccccc3N(Cc3ccccc3)C(=O)C2(C)C)cc1 | -1 | 35 | 30* | -40 | -1 | 10 | 13 | 7
Cc1cn(S(=O)(=O)c2ccc(Br)c3ccccc23)cn1 | -6 | -29 | 27* | -22 | 1 | 7 | 10 | 7
Cc1cc(/C=C2\SC(=S)N(Cc3ccco3)C2=O)c(C)n1-c1cccnc1 | 8 | -5 | 1 | -23 | -3 | -1 | . | .
COC(=O)c1sccc1NC(=O)CSc1cccc(Cl)c1Cl | -13 | -30 | 24* | -34 | 0 | 12 | 6 | 9
C=CCn1c(C)cc(C(=O)Cn2ncc(Cl)c(Cl)c2=O)c1C | -2 | -4 | -1 | 11 | -1 | 1 | . | .
Cc1ccc(/C=N/NC(=O)c2ccccc2OCc2ccc(F)cc2)o1 | 8 | -75 | 22* | -107 | 0 | 15 | 15 | 15
COC(=O)c1c(NC(=O)CSc2nnnn2-c2ccccc2)sc2c1CCC(C)C2 (centres undefined) | 11 | 9 | 20* | -34 | 0 | 14 | 12 | 14
CCOc1ccccc1CNCCNCC(C)O (centres undefined) | -4 | -8 | 4 | -2 | 0 | . | . | .
Cc1ccc(CN2CCN(Cc3c(C)nn(-c4ccc(F)cc4)c3C)CC2CCO)o1 (centres undefined) | 4 | -16 | 0 | -17 | -1 | . | . | .
Cc1csc(NC(=O)C2CCN(S(=O)(=O)c3ccccc3F)CC2)n1 | 1 | 14 | -4 | 7 | 0 | . | . | .
Cc1ccc(Cl)cc1N1CCN(CC(O)COCc2ccco2)CC1 (centres undefined) | -14 | -17 | 21* | -47 | -2 | 10 | 13 | 7
CC/C(=N\NC(=O)c1ccc(N(C)C)cc1)c1ccccc1 | -5 | 0 | 12 | -33 | 2 | 1 | . | .
COc1ccc(-c2nc3ccccn3c2CN2CCN(c3ccccc3F)CC2)cc1 | -4 | -6 | 30* | -71 | 0 | . | 27* | 21*
CCOC(=O)/C(=C\c1ccccc1)C(=O)c1cc(C(C)=O)c(Nc2ccccc2)s1 | -7 | -8 | 8 | -8 | 4 | 4 | . | .
Cc1oc(-c2ccc(Cl)cc2)nc1CN1CCC(C(=O)N2CCN(Cc3ccccc3)CC2)CC1 | -7 | -20 | 25* | -59 | -2 | 17 | 21* | 29*
c1ccc2sc(SCSc3nc4ccccc4s3)nc2c1 | -6 | -25 | . | -15 | 1 | . | . | .
